Our source for the inhibition values is ChEMBL document CHEMBL4219143, “Synthesis, structure-activity relationships and preliminary mechanism study of N-benzylideneaniline derivatives as potential TLR2 inhibitors” (Bioorg Med Chem, 2018).

Some results are limits rather than exact numbers.

Holding throughout (type): cell-based
Assay [1] addresses Toll-like receptor 2 (Homo sapiens) (UniProt O60603). In words: Antagonist activity at human TLR2 expressed in HEK-blue cells assessed as inhibition of Pam3CSK4-induced NF-kappaB activation-mediated SEAP production at 50 uM after 24 hrs by Quanti-blue-based assay. A digest of the protocol: (§1)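 HEK-Blue hTLR2 cells in DMEM with 10% serum and antibiotics, plated at 4 × 10⁴ cells per well for 24 h. Medium then replaced with compound plus agonist for 24 h at 37 °C. Agonists (final): Pam₃CSK₄ 10 ng/ml (TLR1/2), Pam₂CSK₄ 10 ng/ml (TLR2/6), Poly I:C 10 µg/ml (TLR3). Supernatant mixed 1:1 with Quanti-Blue; SEAP read at OD 620 nm after 15–30 min.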

Assay [2] shares this target. In words: Antagonist activity at human TLR2 expressed in HEK-blue cells assessed as inhibition of Pam3CSK4-induced NF-kappaB activation-mediated SEAP production at 25 uM after 24 hrs by Quanti-blue-based assay. A digest of the protocol:
as §1

Assay [3] addresses TLR2/TLR6 (Homo sapiens) (UniProt O60603+Q9Y2C9). In words: Antagonist activity at human TLR2/6 expressed in HEK-blue cells assessed as inhibition of Pam2CSK4-induced IL-8 mRNA expression at 100 uM preincubated for 1 hr followed by Pam2CSK4 induction measured after 1 hr by qRT-PCR method relative to control.
The target of assay [4] is Toll-like receptor 1/2 (Homo sapiens) (UniProt O60603+Q15399). In words: Antagonist activity at human TLR1/2 expressed in HEK-blue cells assessed as inhibition of Pam3CSK4-induced IL-8 mRNA expression at 100 uM preincubated for 1 hr followed by Pam3CSK4 induction measured after 1 hr by qRT-PCR method relative to control.

Chain of Toll-like receptor 2 (Homo sapiens) (O60603 whole entry): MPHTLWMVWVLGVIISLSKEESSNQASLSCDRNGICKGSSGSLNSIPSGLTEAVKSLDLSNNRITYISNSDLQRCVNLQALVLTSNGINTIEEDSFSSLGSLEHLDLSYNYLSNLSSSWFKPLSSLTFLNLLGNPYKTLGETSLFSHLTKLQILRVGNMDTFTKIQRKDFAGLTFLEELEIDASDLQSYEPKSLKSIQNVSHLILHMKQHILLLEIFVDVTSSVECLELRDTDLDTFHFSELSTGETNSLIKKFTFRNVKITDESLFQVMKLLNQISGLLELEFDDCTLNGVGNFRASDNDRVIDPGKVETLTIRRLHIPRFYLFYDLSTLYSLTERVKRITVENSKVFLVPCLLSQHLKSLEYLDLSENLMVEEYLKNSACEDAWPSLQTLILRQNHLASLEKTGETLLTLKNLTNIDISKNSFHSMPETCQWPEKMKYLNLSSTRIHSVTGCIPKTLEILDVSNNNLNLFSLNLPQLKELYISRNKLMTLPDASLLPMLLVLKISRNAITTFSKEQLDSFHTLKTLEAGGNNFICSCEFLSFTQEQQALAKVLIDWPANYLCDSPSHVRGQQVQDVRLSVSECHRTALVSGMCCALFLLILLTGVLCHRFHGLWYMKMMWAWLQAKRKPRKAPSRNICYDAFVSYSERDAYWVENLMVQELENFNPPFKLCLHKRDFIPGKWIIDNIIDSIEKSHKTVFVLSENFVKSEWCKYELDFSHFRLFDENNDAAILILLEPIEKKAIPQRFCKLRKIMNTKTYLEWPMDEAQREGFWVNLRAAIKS

With `COc1cccc(/N=C/c2ccc(C(F)(F)F)cc2)c1`, the results for the inhibition in assay [1] and in assay [2] were 0.28% and 7.27%, respectively.

In the case of `COc1cc(/C=N/c2cc(N)cc(C(=O)O)c2)ccc1O`, the inhibition in assay [1] and in assay [2] was 0% throughout.

For `COc1ccc(/N=C\c2c[nH]c3ccccc23)cc1`, the inhibition stood at 0% in assay [1] and 2.11% in assay [2].

Turning to `FC(F)(F)c1ccc(/C=N/c2ccc(-c3ccccc3)cc2)cc1`, the inhibition in assay [1] was determined as 0.75%; in assay [2] it was 5.07%.

Consider `O=C(O)c1ccc(C(F)(F)F)cc1/N=C/c1c(O)ccc2ccccc12`, for which the inhibition in assay [1] is 0%; in assay [2], 2.53%.

In the case of `COc1cccc(/C=N/c2ccc(-c3ccccc3)cc2)c1`, the inhibition in assay [1] and in assay [2] was 0% in each case.

As to `Cc1cccc(/N=C/c2cccc(O)c2O)c1C(=O)O`, the inhibition turned out to be 21.2% in assay [1] and 15% in assay [2].

Take `Cc1cccc(/N=C/c2c(O)ccc3ccccc23)c1C(=O)O`: the inhibition in assay [1] and in assay [2] was 0% each time.

`COc1cccc(CNc2ccccc2C(=O)c2ccc(Cl)cc2)c1O`: the inhibition in assay [1] was 19.2%; in assay [2], 0%.

On to `CCOc1cccc(/C=N/c2ccccc2C(=O)c2ccc(Cl)cc2)c1O`, for which the inhibition stood at 70.7% in assay [1] and 35.5% in assay [2].

For the compound `CCOc1cccc(/C=N/c2cccc(C(=O)O)c2C)c1O`, the inhibition in assay [1] is 38%; in assay [2], 5.43%.

Take `CCOc1cccc(/C=N/c2ccc(-c3ccccc3)cc2)c1O`: the inhibition was found to be 64.1% in assay [1] and 24.2% in assay [2].

For the compound `COc1cc(/C=N/c2ccc(-c3ccccc3)cc2)ccc1O`, the results for the inhibition in assay [1] and in assay [2] were 0% and 2.39%, respectively.

As for `Cc1c(/N=C/C=C/c2ccccc2)cccc1C(=O)O`, the inhibition in assay [1] is 14.4%; in assay [2] it was 1.74%.

On to `CCOc1cccc(/C=N/c2cccc(C(=O)O)c2)c1O`, for which the inhibition in assay [1] came to 19.4%; in assay [2], 6.93%.

Take `COc1cccc(/C=N/c2cccc(C(=O)O)c2C)c1`: the inhibition in assay [1] was determined as 1.61%; in assay [2] it was 0.99%.

With `COc1ccc(/N=C/c2cccc3ccccc23)cc1`, the inhibition is 1.97% in assay [1] and 5.21% in assay [2].

As to `COc1ccc(/N=C/c2cccc(OC)c2O)cc1`, the inhibition is 45.6% in assay [1] and 3.77% in assay [2].

Consider `CCOc1cccc(/C=N/c2ccccc2C(=O)c2ccccc2)c1O`, for which the figures for the inhibition in assay [1] and in assay [2] were 49% and 3.59%, respectively.

As for `Oc1ccc2ccccc2c1/C=N/c1ccc(-c2ccccc2)cc1`, the inhibition in assay [1] was 1.41%; in assay [2], 5.35%.

As to `O=C(c1ccccc1)c1ccccc1/N=C/c1c(O)ccc2ccccc12`, the inhibition in assay [1] was 0%; in assay [2], 2.72%.

`C(=N\c1ccc(-c2ccccc2)cc1)/c1cccc2ccccc12`: the inhibition in assay [1] and in assay [2] was 0% in each case.

Take `COc1ccc(/N=C/c2c(O)ccc3ccccc23)cc1`: the inhibition came out at 0% in assay [1] and 3.66% in assay [2].

As to `O=C(O)c1ccc(C(F)(F)F)cc1/N=C\c1c[nH]c2ccccc12`, the inhibition in assay [1] is 5.77%; in assay [2], 0.33%.

Consider `COc1ccc(/N=C/c2cccc(O)c2O)cc1`, for which the inhibition in assay [1] is 44.9%; in assay [2], 17%.

Turning to `Cc1c(/N=C/c2c(O)ccc3ccccc23)cccc1C(=O)O`, the inhibition in assay [1] and in assay [2] was 0% each time.

As to `COc1ccc(/N=C/c2ccc(O)c(OC)c2)cc1`, the inhibition in assay [1] and in assay [2] was 0% throughout.

On to `COc1cccc(/C=N/c2ccccc2C(=O)c2ccccc2)c1O`, for which the results for the inhibition in assay [1] and in assay [2] were 30% and 1.86%, respectively.

For `COc1ccc(/N=C/C=C/c2ccccc2)cc1`, the inhibition in assay [1] turned out to be 15.1%; in assay [2] it was 3.99%.

With `Oc1ccc(/N=C/C=C/c2ccccc2)cc1`, the values for the inhibition in assay [1] and in assay [2] were 95.8% and 27.5%, respectively.

Turning to `Cc1c(/N=C/c2ccc(C(F)(F)F)cc2)cccc1C(=O)O`, the inhibition in assay [1] and in assay [2] was 0% in each case.

Take `O=C(O)c1cccc(/N=C/c2cccc(O)c2O)c1`: the inhibition in assay [1] worked out at 9.05%; in assay [2], 5%.

In the case of `C(=C\c1ccccc1)/C=N/c1ccc(-c2ccccc2)cc1`, the inhibition in assay [1] amounted to 3.1%; in assay [2], 5.63%.

Turning to `O=C(c1ccc(Cl)cc1)c1ccccc1/N=C/c1c(O)ccc2ccccc12`, the results for the inhibition in assay [1] and in assay [2] were 22.9% and 3.09%, respectively.

As to `O=C(O)c1cccc(/N=C/c2c(O)ccc3ccccc23)c1`, the inhibition in assay [1] and in assay [2] was 0% in each case.

Turning to `COc1cc(/C=N/c2ccc(O)cc2)ccc1O`, the inhibition came to 62.7% in assay [1] and 7.51% in assay [2].

Consider `COc1cccc(/C=N/c2ccc(O)cc2)c1O`, for which the results for the inhibition in assay [1] and in assay [2] were 91.1% and 14.9%, respectively.

As for `CCOc1cccc(/C=N/c2ccc(O)cc2)c1O`, the inhibition in assay [1] was 75.7%; in assay [2], 5.77%.

In the case of `COc1cccc(/C=N/c2ccc(O)cc2)c1`, the inhibition came to 56.4% in assay [1] and 0.74% in assay [2].

Turning to `Oc1ccc(/N=C/c2c(O)ccc3ccccc23)cc1`, the inhibition in assay [1] and in assay [2] was 0% in each case.

Turning to `Cc1c(/N=C\c2c[nH]c3ccccc23)cccc1C(=O)O`, the inhibition in assay [1] came to 2.58%; in assay [2], 2.39%.

`Oc1ccc(/N=C/c2cccc3ccccc23)cc1`: the inhibition in assay [1] is 98.8%; in assay [2] it was 44%.

As for `CCOc1cccc(/C=N/c2ccc(OC)cc2)c1O`, the results for the inhibition in assay [1] and in assay [2] were 35.2% and 8.33%, respectively.

Regarding `COc1cccc(/C=N/c2ccc(-c3ccccc3)cc2)c1O`, the inhibition is 75.3% in assay [1] and 23.3% in assay [2].

Regarding `COc1ccc(/N=C/c2cccc(OC)c2OC)cc1`, the inhibition in assay [1] and in assay [2] was 0% throughout.

On to `COc1cccc(/C=N/c2cccc(C(=O)O)c2)c1O`, for which the inhibition in assay [1] was 23.7%; in assay [2], 0%.

Turning to `C(=N/c1ccc(-c2ccccc2)cc1)/c1c[nH]c2ccccc12`, the figures for the inhibition in assay [1] and in assay [2] were 3.8% and 2.35%, respectively.

Consider `COc1cccc(/C=N/c2cccc(C(=O)O)c2C)c1O`, for which the inhibition in assay [3] is > 50%; in assay [1], 51.8%; in assay [4], > 50%; in assay [2] it was 14.9%.

As for `CCOc1cccc(/C=N/c2cccc(C)c2C(=O)O)c1O`, the results for the inhibition in assay [1] and in assay [2] were 27.8% and 2.39%, respectively.
